Compound activity (PubChem BioAssay)
In the library only some 3.5% were active in any assay of this set; here they are far more common.
RGS4 inh: inhibitors of human RGS4; B-score at 10 µM; 310,000 tested, 0.45% active; HEK293 M3R/RGS4 inducible, Fluo-4 calcium flux; active compounds read high; triggered by carbachol at its EC20; P49798;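 active = B-score, a plate-corrected calcium signal, over three deviations above library mean, with baseline fluorescence within five deviations of library mean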;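 also: RGS4 expression induced by doxycycline in cells with stable M3 receptor; B-score is computed from the integrated fluorescence ratio over baseline after carbachol; higher B-score means a larger calcium signal and so more RGS4 inhibition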
Target sequence (P49798 whole entry, looked up): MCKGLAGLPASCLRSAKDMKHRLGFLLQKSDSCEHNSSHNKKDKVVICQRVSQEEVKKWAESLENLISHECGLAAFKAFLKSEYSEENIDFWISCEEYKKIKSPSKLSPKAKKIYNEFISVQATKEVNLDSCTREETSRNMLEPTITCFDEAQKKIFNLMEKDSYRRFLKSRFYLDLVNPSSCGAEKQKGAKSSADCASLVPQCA
MrgX1 antagonist: antagonists of human MrgX1 receptor | Q96LB2 | MRGX1-HEK293 calcium flux, Fluo-4, BAM8-22 antagonism; active compounds read low | B-score at 10 µM | 310,000 tested, 1.3% active;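 active = calcium-response B-score plate-corrected more than 3 library SD below zero, starting fluorescence within 5 deviations, no agonist response on first addition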;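 also: peak minus trough fluorescence over baseline after final BAM8-22 challenge near maximal dose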
Target sequence (Q96LB2 whole entry, looked up): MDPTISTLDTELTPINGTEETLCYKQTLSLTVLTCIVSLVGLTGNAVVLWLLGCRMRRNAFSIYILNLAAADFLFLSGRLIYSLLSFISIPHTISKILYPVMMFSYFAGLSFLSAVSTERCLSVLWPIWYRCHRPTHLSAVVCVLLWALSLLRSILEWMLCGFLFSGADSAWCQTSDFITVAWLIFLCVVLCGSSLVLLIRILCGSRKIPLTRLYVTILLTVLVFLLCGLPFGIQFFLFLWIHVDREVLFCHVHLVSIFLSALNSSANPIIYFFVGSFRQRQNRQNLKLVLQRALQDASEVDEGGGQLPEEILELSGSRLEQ
MrgX1 agonist: activates human MrgX1 receptor signaling. Q96LB2. 310,000 tested, 0.44% active. B-score at 10 µM. MrgX1-HEK293 cells, Fluo-4 calcium fluorescence, agonist mode; active compounds read high;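 active = calcium response B-score plate-corrected fluorescence ratio at least 3 library SD, with starting fluorescence B-score inside 5 SD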
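Test system: HEK293 cells stably expressing human MrgX1 receptor; Input: fifteen thousand cells per well; Dosing: compound delivered in addition one of three; Schedule: overnight seeding, then 1 h dark dye loading; Technique: Fluo-4 NW calcium fluorescence; Measure: B-scored fluorescence response ratio; Controls: positive and negative controls per plate.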
RGS4 act: RGS4 potentiation or activation. B-score at 10 µM. HEK293 M3R/inducible RGS4, carbachol calcium flux Fluo4; active compounds read low. 310,000 tested, 0.92% active;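 active = B-score of the integrated calcium signal more than 4 SD below the library mean, with starting fluorescence not abnormally high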;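 also: negative B-score means reduced calcium response which marks RGS4 activation or potentiation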
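Assay system: HEK293 FlpIn-TREx cells, stable M3R, doxycycline-inducible RGS4 / Probe or stimulus: carbachol, ECmax concentration / Times: overnight RGS4 induction, 30 min dye load 37 °C, 20 min compound RT / Signal: kinetic calcium fluorescence imaging with Fluo4-AM dye, 2 µM / Measure: Agonist-evoked peak-minus-minimum fluorescence over baseline, integrated ratio, B score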
MrgX1 allo act: human MrgX1 positive allosteric modulation, primary screen; Q96LB2; MrgX1-HEK293, Fluo-4 calcium flux, FDSS; active compounds read high; B-score at 10 µM; 310,000 tested, 0.63% active;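 active = plate-corrected calcium response at least 3 library SD above typical, normal starting fluorescence, not activating the receptor alone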;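 also: compound read alongside a low EC10 to EC30 dose of BAM8-22 agonist; peak minus trough fluorescence over baseline measured at the second addition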
MrgX1 antag conf: confirmation of human MrgX1 receptor antagonists; shares compounds with MrgX1 antagonist; MrgX1-HEK293, BAM8-22 calcium flux, Fluo-4; active compounds read low; 2,300 tested, 19% active; AID 602420; remaining BAM8-22 calcium response % of control (active compounds read low), % at 10 µM;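 active = remaining agonist calcium response no higher than 100% minus 3 SD of agonist-only control wells, with starting fluorescence near control levels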;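 also: agonist BAM8-22 given at a near maximal EC90 to ECmax level; peak minus minimum fluorescence divided by baseline after agonist addition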
HEK293 Ca flux: activity in parental HEK293 cells lacking MrgX1; shares compounds with MrgX1 antagonist; fluorescence ratio F(max-min)/F0 at 10 µM; 4,000 tested, 2% active; Fluo-4 calcium fluorescence, FDSS;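 active = duplicate-averaged calcium fluorescence ratio at least three times the standard deviation of buffer wells, a nonspecific response in parental cells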
HEK293 Ca counter: activity in parental HEK293 cells without MrgX1; shares compounds with MrgX1 antagonist; 4,000 tested, 0.4% active; AID 624114; parental HEK293 calcium flux, Fluo-4 fluorescence ratio; active compounds read high; fluorescence ratio F(max-min)/F0 at 10 µM;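 active = calcium fluorescence ratio, averaged over duplicates, at least 3 SD of the buffer-well ratio, meaning a nonspecific response in receptor-free cells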;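 also: untransfected parental HEK293 lacking MrgX1 used as counterscreen for MrgX1 allosteric activators; fluorescence change taken during the second addition on a kinetic imager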
HEK293 Ca cntr2: activity in parental HEK293 cells lacking MrgX1 receptor; shares compounds with MrgX1 antagonist; Fluo-4 calcium fluorescence (FDSS); active compounds read high; fluorescence ratio F(max-min)/F0 at 10 µM; 4,000 tested, 8.7% active;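 active = calcium fluorescence ratio at least three times the spread of buffer wells, meaning a non-specific response in parental cells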
Numbers without * were called inactive; i = inactive; / = not tested or not shown.

SMILES	RGS4 inh	MrgX1 antagonist	MrgX1 agonist	RGS4 act	MrgX1 allo act	MrgX1 antag conf	HEK293 Ca flux	HEK293 Ca counter	HEK293 Ca cntr2
c1ccc(COc2ccc(OCCn3cncn3)cc2)cc1	i	-5.9*	i	i	i	i	i	i	i
CCSc1nnc(-c2ccncc2)n1Cc1ccccc1	i	-6.5*	i	i	i	i	i	i	i
COc1ccc(N2CCOCC2)c(NC(=O)COc2cccc(C)c2)c1	i	i	i	i	i	/	/	/	/
CCc1nc2ccccc2n1CCC(C)C	i	-6.3*	i	i	i	i	i	i	i
Cc1noc(C)c1COc1ccc(C(=O)OC(C)C(=O)Nc2ccc(S(=O)(=O)N3CCOCC3)cc2)cc1 (stereo not given)	i	i	i	i	i	/	/	/	/
CN(C)c1ccc(/C=C(\Cl)c2nc3ccccc3s2)cc1	/	i	i	/	i	/	/	/	/
CCOc1ncccc1C(=O)Nc1nnc(C)s1	i	-4.8*	i	i	i	i	i	i	i
COc1ccc(-c2nnc(N(C)C(=O)c3ccco3)s2)cc1OC	i	-7.5*	i	i	i	i	i	i	i
CCCc1cc(C(=O)Nc2ccc(C(=O)c3ccccc3)cc2)n(C)n1	i	i	i	i	i	/	/	/	/
c1ccc2[nH]c(CN3CCN(c4ncnc5c4oc4ccccc45)CC3)nc2c1	/	-6.4*	i	/	i	i	i	i	i
COC(=O)c1c(C(=O)OC)c(-c2cccc(Cl)c2)n2c1CS(=O)(=O)C2	i	i	i	i	i	/	/	/	/
COc1cc(C=O)ccc1Oc1nnnn1-c1ccc(C(N)=O)cc1	i	i	i	i	i	/	/	/	/
O=C(c1ccc2c(c1)OCO2)C1CCCN(Cc2ccc(OC(F)F)cc2)C1 (stereo not given)	i	i	i	i	i	/	/	/	/
CSc1nnc2n(C)c3c(c(=O)n12)C1(CCCC1)Cc1ccccc1-3	i	i	i	i	i	/	/	/	/
Cc1c(C(=O)N2CCN(c3ncccn3)CC2)sc2nc3n(c(=O)c12)CCCC3	i	-7.4*	i	i	i	i	i	i	i
CC(C)(C)N(Cc1ccccc1)C(=O)CSc1nc2ccccc2c(=O)[nH]1	i	i	i	i	i	/	/	/	/
CCCc1nc2ccccc2c(=O)n1CC(=O)c1ccccc1	i	-5.8*	i	i	i	i	i	i	i
CCOc1ccc(/C=C/C(=O)c2c(O)cc(C)oc2=O)cc1	i	i	i	i	i	/	/	/	/
Cc1ccc(NC(=O)CCNS(=O)(=O)c2ccccc2)cc1S(=O)(=O)N1CCOCC1	i	-6.7*	i	i	i	i	i	i	i
Cc1ccc(-c2nc3cccnc3o2)cc1NC(=O)COc1ccc(C(C)(C)C)cc1	i	-12*	i	-8.2*	i	83%*	i	i	i
CC(=O)Nc1ccc(NC(=O)Cn2cnc3c(nnn3Cc3ccc(F)cc3)c2=O)cc1	i	-6.8*	i	i	i	i	i	i	i
COc1cc(NC(=S)NC(=O)c2ccc(C(C)(C)C)cc2)ccc1NC(=O)c1cccs1	i	-6.2*	i	i	i	81%*	i	i	i
CCNc1ccc(C(=O)OCC)cc1NC(=O)c1cccc(N(C)C)c1	i	i	i	i	i	/	/	/	/
Cc1ccc(C(=O)N2CCN(S(=O)(=O)c3ccc(C)c([N+](=O)[O-])c3)C2)cc1	i	i	i	i	i	/	/	/	/
COc1ccc(CCNC(=O)C2CCCN2S(=O)(=O)c2ccc(F)cc2)cc1OC (stereo not given)	i	-9*	i	i	i	i	i	i	i
SMILES	RGS4 inh	MrgX1 antagonist	MrgX1 agonist	RGS4 act	MrgX1 allo act	MrgX1 antag conf	HEK293 Ca flux	HEK293 Ca counter	HEK293 Ca cntr2
COC(=O)C1=C(CN2CCSCC2)NC(=O)NC1c1cc(C)ccc1C (stereo not given)	i	-5.6*	i	i	i	i	i	i	i
CCOc1c(C)cc(S(=O)(=O)NCc2ccccn2)c(C)c1C	i	i	i	i	i	/	/	/	/
CCOC(=O)CSc1nc2ccccc2c(=O)n1CC	i	i	i	i	i	/	/	/	/
O=C(Nc1ccc(Cl)c(Cl)c1)Nc1ccccc1O	i	-5.5*	i	i	i	i	i	i	i
O=C(CSc1nc2ccsc2c(=O)n1CC1CCC(C(=O)O)CC1)NCCc1ccc(Cl)cc1 (stereo not given)	i	i	i	i	i	/	/	/	/
Cc1cccc(N(CC(=O)NCc2ccc(F)cc2)C(=O)c2ccco2)c1	i	i	i	i	i	/	/	/	/
COc1ccc2c(=O)c(N3C(=O)c4ccccc4C3=O)c(C)oc2c1	i	-5.2*	i	i	i	i	i	i	i
Cc1ccccc1CN1CCN(S(=O)(=O)c2cccc3nsnc23)CC1	i	-11*	i	i	i	i	i	i	i
CCOc1ccc(-c2c(C(=O)N/N=C/c3ccsc3)nnn2-c2nonc2N)cc1	i	i	i	i	i	/	/	/	/
CN(C)c1ccc(C(=O)Nc2cc(C(F)(F)F)ccc2-n2cncn2)cc1	i	-11*	i	i	i	i	i	i	i
CC(Sc1ccc(Cl)cc1)C(=O)N(C)CC(=O)Nc1ccc(N2CCOCC2)cc1 (stereo not given)	i	i	i	i	i	/	/	/	/
CC(C)[C@@H](C(=O)OCC(=O)Nc1ccc2c(c1)OCO2)N1C(=O)c2ccccc2C1=O	i	-5.3*	i	i	i	i	i	i	i
CS(=O)(=O)N(CC(=O)N1CCOCC1)c1cc(Cl)ccc1Cl	i	i	i	i	i	/	/	/	/
